Results taken from publication PMC10074403 (Chemical Science, 2023).

Assays:
A2780 cells = assay: Intracellular EdU release from PE NPs; format: cell-based, human; details: 10 μM EdU equiv., 6 h with PE NPs (1 h with EdU), azide-488
How it was run: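 Human ovarian adenocarcinoma A2780 cells are treated with nanoparticles of mutual prodrugs built with the nucleoside analog EdU as a gemcitabine surrogate, or with free EdU; nanoparticle exposure is 6 h. EdU incorporated into DNA is detected by click reaction with azide-488. Images show green overlap with blue-stained nuclei (cyan) to indicate nuclear EdU incorporation.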

[1] = system: A549 human lung adenocarcinoma xenografts; assay: In vivo anticancer efficacy in A549 xenografts; parameters: species or system female BALB/c nude mice; details: PTX 20 mg kg−1 equiv., Gem 6.4 mg kg−1, i.v. on days 0, 3, 6; n = 5

| Structure (SMILES) | Distribution of green fluorescence (EdU incorporation into nuclei) (A2780 cells) | A549 tumor growth (relative tumor size) [1] |
| --- | --- | --- |
| C#Cc1cn([C@H]2C[C@H](O)[C@@H](CO)O2)c(=O)[nH]c1=O [EdU, 5-ethynyl-2′-deoxyuridine] | centralized in the area of the nucleus |  |
| Nc1ccn([C@@H]2O[C@H](CO)[C@@H](O)C2(F)F)c(=O)n1 [Gem, gemcitabine] |  | failed to effectively suppress tumor growth |
